Autophagy mod: autophagy modulators in MEF cells, primary screen, imaging, high-content, MEF GFP-LC3; MEF GFP-LC3 puncta imaging; test concentration mostly 10 µM; calls only at 10 µM (by protocol); actives 0.98% (n = 190,000); AID 463193, 2010;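 active = percentage of spot-positive cells more than 3 SD above its plate mean, without a fluorescence outlier flag or 80% toxicity; inconclusive = no clear call, values can overlap the other calls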
Insulin prom up: insulin promoter activators in MIN6 cells, imaging, high-content screening, mouse beta cells; actives 0.3% (n = 190,000); AID 1625, 2009; MIN6 insulin promoter-GFP reporter; stronger effect = higher value; z-score at 5 µM;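 active = z-score above 3 at 5 µM with at least 500 cells counted in the well; inconclusive = wells under 500 cells, flagged as cytotoxic or low count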
bCat nuc transl: modulators of beta-catenin nuclear translocation, primary screen, imaging, HeLa cells, immunofluorescence, high-content; nuclear translocation activity, % at 5 µM; actives 0.3% (n = 190,000);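 active = nuclear translocation activity above 50% at 5 µM, with a well cell count of 50 or more; inconclusive = wells under 50 cells across six images, flagged as toxic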;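 also: per-cell ratio of nuclear to cytoplasmic median beta-catenin stain intensity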
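Test system: HeLa cells, endogenous beta-catenin; Compound: single 5 µM dose plus 0.02–20 µM confirmation series; Times: compound exposure 24 h at 37°C; Signal: fluorescence imaging of beta-catenin antibody stain plus DAPI; Read-out: % activation, nuclear-to-cytoplasmic median beta-catenin signal ratio per cell.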
MT stabilizer: microtubule stabilizers in HeLa cells, primary screen, imaging, high-content imaging | AID 2205, 2009 | actives 0.83% (n = 200,000) | % tubulin-high responders, % at 10 µM | HeLa tubulin immunostaining HCS, 24 h; share of cells brighter than vehicle mean+2SD;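 active = plate Z-score above 3 for both tubulin-high and condensed-nucleus cell shares, with cell loss under 80%, at 10 µM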;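 also: anti alpha tubulin signal scored within the nucleus-defined area of each cell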
Large screens that a line does not name were inactive. Sampled rows, rich in hits. Any-hit rate of the full collection: about 1.9%.

Cn1c(=O)c2c(nc(Cl)n2CC(=O)N2CCCCC2)n(C)c1=O	none (no result: Insulin prom up)
CCc1nnc2n1N=C(c1ccc(-c3ccc(Cl)cc3Cl)o1)CS2	none (no result: Insulin prom up, bCat nuc transl)
CCOc1cc(-c2cc(-c3ccc(C)cc3)nc(N)c2C#N)ccc1O	Autophagy mod active, bCat nuc transl 69, MT stabilizer 49
N#C/C(=C\c1sc(N2CCOCC2)nc1-c1ccccc1)C(=O)Nc1cccc2ccccc12	Autophagy mod active
COc1ccccc1Nc1nc(Cl)c(C=O)s1	Insulin prom up 3.2
COc1ccc(Br)cc1/C(C)=N/NC1=NCCN1	none
C=CCn1c(SCC(=O)Nc2ccccc2OC)nnc1-c1ccccn1	MT stabilizer 24 (no result: Insulin prom up)
Cc1ccc2cc(COC(=O)c3ccncc3)c(=O)[nH]c2c1	none
Cn1cccc1/C=C1\CC(C(C)(C)C)C/C(=C\c2cccn2C)C1=O (stereo not drawn)	Autophagy mod active (no result: Insulin prom up)
CC(C)c1ccc(-n2c(-c3ccccc3)c[n+]3c2CCc2ccccc2-3)cc1	Autophagy mod active, Insulin prom up inconclusive
Cn1cccc1/C=C1\Cc2ccccc2C1=O	none (no result: bCat nuc transl)
CCCCS/C(=C(/C#N)C(N)=O)c1cc2c([nH]1)CCCC2	MT stabilizer 12
O=[N+]([O-])c1ccc(Sc2cccc[n+]2[O-])c2nonc12	Insulin prom up inconclusive (no result: Autophagy mod, MT stabilizer)
O=C1C(c2ccnc3ccccc23)=C(O)c2ccccc21	Autophagy mod active
CCCCOc1ccc(-c2cc(C(F)(F)F)c(C#N)c(SCC(=O)O)n2)cc1	Autophagy mod active (no result: Insulin prom up)
CCc1cc(-c2[nH]ncc2-c2ccc3c(c2)OCO3)c(O)cc1O	none (no result: Insulin prom up)
Cn1cc(C(=O)C(=O)N2CCCc3ccccc32)c2ccccc21	MT stabilizer 12 (no result: Insulin prom up)
O=C(c1ccc([N+](=O)[O-])s1)N1CCN(c2cccc(Cl)c2)CC1	none
CNC(=O)C1(C)C=CCN1C(=O)c1ccccc1 (stereo not drawn)	none (no result: bCat nuc transl)
CC(=O)C1=C(C)NC(SCC(=O)c2ccc(F)cc2)=C(C#N)C1c1ccco1 (stereo not drawn)	none
O=Cc1sc(Nc2ccccc2)nc1Cl	Insulin prom up 3.7
COC(=O)c1sc(N2C(=O)c3oc4ccccc4c(=O)c3C2c2cccs2)nc1C (stereo not drawn)	Autophagy mod active
CC(C)CCNC(=O)COC(=O)/C=C/c1ccc2ccccc2n1	none
O=C(NCCCc1nc2ccccc2[nH]1)c1ccc(F)cc1	none
C[C@@H]1C=C(C(=O)O)O[C@H](OCc2ccc(CO)cc2)C1	none
Cc1[nH][nH]c(=O)c1C(c1c(C)[nH][nH]c1=O)c1cn(Cc2ccccc2Cl)c2ccccc12	MT stabilizer 25
Cc1cnc(C(=O)Nc2ccccc2-c2nnn(CC(=O)NC3CCCC3)n2)cn1	Autophagy mod active
CS(=O)(=O)N1CCN(C(=O)COc2ccc3ccccc3c2)CC1	none (no result: Autophagy mod, MT stabilizer)
COc1ccccc1-c1noc(CSc2nc(N)cc(=O)[nH]2)n1	none
O=[N+]([O-])c1ccc(Sc2cccc3cccnc23)c([N+](=O)[O-])c1	Autophagy mod active
Cc1ccc(-n2c(N)c(-c3nc4ccccc4n3C)sc2=S)cc1	none
OCC1(Cc2cccc(F)c2)CCN(Cc2ccc3cccc(F)c3n2)CC1	Autophagy mod active (no result: Insulin prom up)
CCCCCCCCCn1c2c(c(=N)c3c1CCC3)CCCC2	MT stabilizer 26
Cn1c(SCc2cccc(Cl)c2)nc(C(F)(F)F)cc1=O	none
CCNC(=S)N/N=C(\C)c1ccc(N2CCOCC2)cc1	Autophagy mod active
Cc1ccc(-c2ccc(=O)n(CC(=O)NCCCN3CCCCC3C)n2)cc1 (stereo not drawn)	none (no result: bCat nuc transl)
CCOc1ccc2nc(N3CCCC(C(=O)NCCCN4CCOCC4)C3)sc2c1 (stereo not drawn)	Autophagy mod active
Cc1ccc(Nc2nc(NCCCN3CCOCC3)nc(N)c2[N+](=O)[O-])cc1	Autophagy mod active
COc1ccc(NS(=O)(=O)c2cc(NC(=O)c3cccc(OCc4c(C)noc4C)c3)ccc2OC)cc1	bCat nuc transl 63, MT stabilizer 13
O=C(Nc1ccn(Cc2ccc(Cl)cc2)n1)c1ccc2c(c1)OCO2	none
CS(=O)(=O)Nc1cccc(C2=NN(S(C)(=O)=O)C(c3ccc4c(c3)OCO4)C2)c1 (stereo not drawn)	MT stabilizer 17
N#Cc1cc(-c2ccccc2)oc1NC(=O)c1ccccc1	MT stabilizer 44
Cc1cccc(-c2c3c(=O)n(C)c(=O)n(C)c3c3nnc4ccccc4n23)c1	Autophagy mod active (no result: Insulin prom up, bCat nuc transl)
Cc1ccc(NC2=C(CC(=O)O)C(c3ccccc3)N(c3ccc(C)cc3)C2=O)cc1 (stereo not drawn)	MT stabilizer 12
COC(=O)c1[nH]c2c(c1C)C(=O)CC(c1cc(OC)ccc1OC)C2 (stereo not drawn)	MT stabilizer 27 (no result: Autophagy mod)
CC1CCCCN1CCNC(=O)Cn1nc(-c2ccccc2)ccc1=O (stereo not drawn)	Autophagy mod active (no result: bCat nuc transl)
CC(C)n1c(NCc2ccc(N(C)C)cc2)nc2ccccc21	Autophagy mod active
Nc1cccc(C(=O)OCC(=O)Nc2cccc3c2C(=O)c2ccccc2C3=O)c1	Autophagy mod active (no result: bCat nuc transl)
CCN(CC)c1ccc(/C=C2\CCC(/C=C(\C#N)C(=O)Nc3ccccc3F)=C2N2CCOCC2)cc1	none
Cc1ccc(C(=O)O/N=C(\N)c2cccc([N+](=O)[O-])c2)cc1	none
Cc1ccccc1N1CCN(C(=O)c2ccccc2NC(=O)c2ccccc2C(=O)O)CC1	none
Cc1[nH]c2ccccc2c1C(=O)CSC(=S)N1CCOCC1	none (no result: Autophagy mod, Insulin prom up, MT stabilizer)
O=[N+]([O-])c1ccc(Oc2ccc(F)cc2)c2ccncc12	none
Cc1ccc(C(=O)CSC2=C(C#N)C(c3ccco3)C3=C(CCCC3=O)N2)cc1 (stereo not drawn)	bCat nuc transl 130, MT stabilizer 20
Cc1ccccc1-c1nnc(-c2ccc(Cl)cc2)o1	Insulin prom up 3.5 (no result: bCat nuc transl)
COc1ccc(C(=O)c2cc([N+](=O)[O-])ccc2N2CCN(C)CC2)cc1	Autophagy mod active, bCat nuc transl 74, MT stabilizer 14
CCCN(Cc1ccccc1)C(=S)NC(=O)c1ccccc1[N+](=O)[O-]	none
CC(=O)Nc1ccc(-c2nnn(CC(=O)Nc3ccc4c(c3)OCO4)n2)cc1Cl	Autophagy mod active
CCC1CN(C(=O)Nc2ccc(C)cc2)c2cc(C)ccc2O1 (stereo not drawn)	Autophagy mod active (no result: Insulin prom up)
O=[N+]([O-])c1cc(Cl)ccc1Sc1cccc2cccnc12	none (no result: bCat nuc transl)
CC1=CCC2([N+](=O)[O-])CN(CC(=O)O)CC1([N+](=O)[O-])C2 (stereo not drawn)	none
CC1(C)Cc2nc3sc4c(SCC(=O)NCc5ccccc5)ncnc4c3cc2CO1	Autophagy mod active, MT stabilizer 35 (no result: bCat nuc transl)
Cc1cccc(C)c1NC(=O)NC1(C(=O)NCCN2CCOCC2)CCCCC1	none
O=C(Cn1cnc2sc(-c3ccccc3)cc2c1=O)NCc1ccccc1	Autophagy mod active, MT stabilizer 36 (no result: bCat nuc transl)
CC(=O)C1=C(C)NC(SCC(=O)c2ccc(Cl)c(Cl)c2)=C(C#N)C1c1ccco1 (stereo not drawn)	Autophagy mod active (no result: Insulin prom up)
CS(=O)(=O)N1CCN(C(=O)COc2ccccc2)CC1	Autophagy mod active
CCCCNC(=S)N(C)/N=C/c1c(F)c(F)c(F)c(F)c1F	none (no result: bCat nuc transl)
